Test [1] can be described thus: inhibitors of TNFa-induced NFkB p65 translocation, primary screen, imaging, HUVEC, MLSMR starter and 10KST1 sets (AID 438;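 active = inhibition above 20% together with a positive visual image hit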;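 note: compound added about 3h40 before a 20 min TNFalpha stimulation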;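 for inhibition: signal is the nuclear over cytoplasmic p65 intensity ratio per well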). The note with it: HUVEC TNFa-induced p65 nuclear translocation; cell count: measured here: nuclei count (cytotoxicity indicator), at 2.08 µM; inhibition: at 2 µM, stronger effect = higher value, 0% TNFa-plus-vehicle, 100% no-TNFa wells.
The nature of test [2]: inhibitors of mutant huntingtin aggregation, primary screen, imaging, exon1htt(103Q)mCFP cells, high-content imaging (AID 483;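 active = visual image review flags a hit and inhibition of aggregation exceeds 20%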;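 note: compound exposure lasted 3 days before fixation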;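 for nuclei count: percent of the per-plate median nuclei count of sample wells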). The note with it: exon1htt(103Q)mCFP cell line, aggregate imaging, at 2 µM; inhibition of aggregation: stronger effect = higher value; nuclei count: measured here: cell count, toxicity.
A short description of test [3]: inhibitors of E-selectin induction by TNFa, primary screen, imaging, HUVEC, immunofluorescence, MLSMR starter and 10KST1 sets (AID 487;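 active = visually confirmed hit in the image check and inhibition above 20%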;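 for inhibition: signal is fraction of cell area covered by stained E-selectin grains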;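 for nuclei count: 100% = median nuclei count of all wells on the same plate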). Particulars: HUVEC TNFalpha-induced E-selectin immunofluorescence imaging, at 2 µM; inhibition: stronger effect = higher value; nuclei count: measured here: cell number, toxicity.
Test [4] addresses Voltage-gated potassium channel subunit beta-2 (Rattus norvegicus) (UniProt P62483). As to the kind of experiment: KvBeta enzyme negative modulators, primary screen, biochemical, NADPH fluorescence (AID 622;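 active = fluorescence slope higher than the sample average by over 3 SD, cut at about -0.22 in these data, passing the limit was not always enough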;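 note: slope of raw intensity against log time taken from 70 to 1610 s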). Particulars: recombinant KvBeta, 4-cyanobenzaldehyde reduction, at 10 µM, stronger effect = higher value.
Test [5] has the same target. As to the kind of experiment: KvBeta positive modulators, primary screen, biochemical, NADPH fluorescence (AID 623;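 active = NADPH fluorescence slope more negative than the mean of all samples by about 3 SD, 99.7% confidence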;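 note: fluorescence intensity change per second fitted from 20 to 320 s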). Particulars: Recombinant KvBeta, NADPH fluorescence decrease slope, 10 min; at 10 µM; stronger effect = lower value.
The target in test [6] is Muscarinic acetylcholine receptor M4 (Homo sapiens) (UniProt P08173). As to the kind of experiment: compounds altering M4/GIRK thallium flux, either direction, primary screen, M4 allosteric agonist project, cell-based, HEK293 M4/GIRK, BTC-AM (AID 625;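 active = fluorescence slope after compound addition differing from the mean of all tested samples at 99.7% confidence, mostly higher but some lower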;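 note: thallium influx through GIRK channels coupled to M4 in HEK293 cells with BTC-AM dye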). The note with it: at 10 µM, actives lie on both sides. A digest of the protocol:
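Material: M4/GIRK1/GIRK2 stable HEK293 cell line. Medium: pH 7.3 thallium assay buffer. Dosing: single compound concentration, 10 µM final. Schedule: 1 h dye loading, 2 min kinetic read. Measured by: kinetic fluorescence with BTC-AM dye. Read-out: post-addition slope, 15–24 s, of baseline-normalized fluorescence. Benchmarks: carbachol and DMSO controls.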

Test [7] can be described thus: inhibitors of Sendai virus-induced IRF3 signaling, primary screen, TLR/RLR signaling modifier project, cell-based, Sendai virus stimulus, luciferase, 10K MLSCN set (AID 602276).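 Note: firefly luciferase from ISG56 promoter only with Renilla not read in this screen; 0% = Sendai virus plus DMSO and 100% = medium plus DMSO without virus.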 Particulars: HEK293 RL24 IRF3 luciferase reporter, at 10 µM, stronger effect = higher value. On the technique in general: In a reporter assay the amount or activity of a reporter protein is the signal.

The nature of test [8]: inhibitors of poly I:C-induced TLR3 signaling, primary screen, cell-based, poly I:C stimulus, luciferase, 10K MLSCN set (AID 602277;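 active = inhibition of the reporter signal at or above 50%; inactive = inhibition below 50%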). The note with it: HEK293-TLR3 RL24 IRF3 luciferase reporter, at 10 µM, stronger effect = higher value.

Activity calls are given as the source filed them.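 Rule for the calls, unless noted: active = inhibition at or above 50% at 10 µM; inactive = inhibition below 50%.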

Voltage-gated potassium channel subunit beta-2 (Rattus norvegicus), sequence (P62483 whole entry, looked up): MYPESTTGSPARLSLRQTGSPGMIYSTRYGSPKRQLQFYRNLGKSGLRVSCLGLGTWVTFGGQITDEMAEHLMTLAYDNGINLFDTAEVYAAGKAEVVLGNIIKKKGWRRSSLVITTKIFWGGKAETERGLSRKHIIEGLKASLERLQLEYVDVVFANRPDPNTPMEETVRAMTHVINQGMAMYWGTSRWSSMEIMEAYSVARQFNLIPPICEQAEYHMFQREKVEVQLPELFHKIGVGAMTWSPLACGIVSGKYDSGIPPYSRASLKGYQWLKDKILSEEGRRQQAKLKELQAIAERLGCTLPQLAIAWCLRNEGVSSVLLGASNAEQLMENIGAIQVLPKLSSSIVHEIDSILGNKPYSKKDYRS
Muscarinic acetylcholine receptor M4 (Homo sapiens), sequence (P08173 whole entry, looked up): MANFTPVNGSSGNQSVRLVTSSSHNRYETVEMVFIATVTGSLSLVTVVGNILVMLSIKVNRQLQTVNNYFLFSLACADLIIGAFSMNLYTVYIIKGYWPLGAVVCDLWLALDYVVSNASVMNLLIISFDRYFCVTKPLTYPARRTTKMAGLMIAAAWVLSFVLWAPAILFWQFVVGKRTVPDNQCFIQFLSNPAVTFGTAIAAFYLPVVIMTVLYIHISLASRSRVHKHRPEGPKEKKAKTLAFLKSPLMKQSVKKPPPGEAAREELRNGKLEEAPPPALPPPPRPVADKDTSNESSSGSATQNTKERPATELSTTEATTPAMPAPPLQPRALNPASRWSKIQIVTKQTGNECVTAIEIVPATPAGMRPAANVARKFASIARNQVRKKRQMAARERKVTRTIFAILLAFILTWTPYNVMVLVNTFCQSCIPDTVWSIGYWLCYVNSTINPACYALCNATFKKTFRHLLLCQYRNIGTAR

For `Cc1ccc(S(=O)(=O)N(CC(=O)N2CCC(C(N)=O)CC2)c2cccc(C(F)(F)F)c2)cc1`, in test [1], the cell count amounted to 327. For the same compound, the inhibition (in general, the drop in the measured response relative to a control, in per cent) in test [1] is 1% (inactive); in test [3], -15.7% (inactive); in test [7] it was 25.2% (inactive); in test [8] it was 25.1% (inactive). Besides, the inhibition of aggregation in test [2] was -0.2% (inactive). The results for the nuclei count in test [2] and in test [3] were 112% and 114%, respectively. Also, the fluorescence slope in test [4] was -0.556 (inactive); in test [6], 0.00443 (inactive). Also, in test [5], the NADPH fluorescence slope was 5.5e-06 (inactive).
As for `O=C(CSc1ncnc2sc3c(c12)CCCCC3)NCc1ccco1`, in test [1], the cell count was determined as 354. In addition, the inhibition in test [1] was -5.1% (inactive); in test [3] it was -196% (inactive); in test [7], 17.7% (inactive); in test [8], 35.5% (inactive). Besides, the inhibition of aggregation in test [2] was -11.3% (inactive). For the same compound, the nuclei count was 93.9% in test [2] and 128% in test [3]. The fluorescence slope in test [4] is -0.472 (inactive); in test [6] it was 0.0063 (inactive). Further, the NADPH fluorescence slope in test [5] was -1.4e-05 (inactive).
For the compound `CC1(C)Cc2c(sc3ncnc(N)c23)CO1`, the cell count in test [1] worked out at 545. Moreover, the inhibition in test [1] is -14.9% (inactive); in test [3], -122% (inactive); in test [7] it was 15.3% (inactive); in test [8] it was 16.7% (inactive). Further, in test [2], the inhibition of aggregation was 5.4% (inactive). The values for the nuclei count in test [2] and in test [3] were 114% and 108%, respectively. Besides, the fluorescence slope is -0.384 (inactive) in test [4] and 0.00833 (inactive) in test [6]. Further, the NADPH fluorescence slope in test [5] is -2.5e-05 (inactive).
Consider `O=C(CCn1nc(-c2ccccc2)ccc1=O)N1CCCC1`, for which the cell count in test [1] turned out to be 349. Moreover, the inhibition was 2.1% (inactive) in test [1], -8.9% (inactive) in test [3], 6.69% (inactive) in test [7] and 2.22% (inactive) in test [8]. Further, the inhibition of aggregation in test [2] was -17% (inactive). Moreover, the nuclei count came to 95.9% in test [2] and 106% in test [3]. In addition, the fluorescence slope was -0.577 (inactive) in test [4] and 0.00645 (inactive) in test [6]. Moreover, in test [5], the NADPH fluorescence slope was -2e-05 (inactive).
For `COC(=O)CCCCCNc1ccc(C(=O)OC)cc1N`, in test [1], the cell count came out at 292. Besides, the inhibition in test [1] is 7.7% (inactive); in test [3], -71.5% (inactive); in test [7], 6.15% (inactive); in test [8], 18.3% (inactive). Also, the inhibition of aggregation in test [2] was 12.1% (inactive). The nuclei count was 92.9% in test [2] and 122% in test [3]. The fluorescence slope in test [4] is -0.341 (inactive); in test [6] it was 0.00505 (inactive). Besides, in test [5], the NADPH fluorescence slope is -6.2e-05 (inactive).
As for `Cc1cc(=O)[nH]c2c1cnn2Cc1ccccc1`, the cell count in test [1] turned out to be 270. Moreover, the inhibition was 3.9% (inactive) in test [1], -37.7% (inactive) in test [3], 13.7% (inactive) in test [7] and 15.7% (inactive) in test [8]. The inhibition of aggregation in test [2] was 13.6% (inactive). The nuclei count in test [2] came out at 79.2%; in test [3], 104%. The fluorescence slope in test [4] is -0.483 (inactive); in test [6], 0.00447 (inactive). Further, the NADPH fluorescence slope in test [5] was -6.1e-05 (inactive).
In the case of `CCOP(=O)(c1ccc(N(C)C)cc1)C(O)c1cc(OC)c(OC)c(OC)c1` (centres undefined), the cell count in test [1] was determined as 713. Besides, the inhibition in test [1] is -0.6% (inactive); in test [3], 10.2% (inactive); in test [7] it was 4.26% (inactive); in test [8], 21% (inactive). Besides, the inhibition of aggregation in test [2] was 0% (inactive). Besides, the results for the nuclei count in test [2] and in test [3] were 113% and 103%, respectively. Also, the fluorescence slope in test [4] was -0.455 (inactive); in test [6], 0.00563 (inactive). Further, in test [5], the NADPH fluorescence slope was -4.5e-05 (inactive).
With `CCNc1nc(NC(C)C)nc(N(C#N)CCOc2ccc(Cl)cc2Cl)n1`, in test [1], the cell count was found to be 603. For the same compound, the inhibition in test [1] is -8.6% (inactive); in test [3], -123% (inactive); in test [7] it was 15.5% (inactive); in test [8], -2.09% (inactive). Moreover, the inhibition of aggregation in test [2] is 20.7% (inactive). Moreover, the nuclei count in test [2] was 98.5%; in test [3], 96.3%. In addition, the fluorescence slope in test [4] is -0.446 (inactive); in test [6] it was 0.00644 (inactive). In test [5], the NADPH fluorescence slope is -3.7e-05 (inactive).
On to `Cc1ccc(CSc2nc3c(c(=O)[nH]2)C(c2ccncc2)C2=C(CCCC2=O)N3)cc1` (centres undefined), for which the cell count in test [1] is 518. The inhibition is -16.7% (inactive) in test [1], -14.5% (inactive) in test [3], 21.7% (inactive) in test [7] and 15.5% (inactive) in test [8]. Besides, the inhibition of aggregation in test [2] is 3.6% (inactive). Also, the nuclei count in test [2] stood at 79.3%; in test [3], 87.2%. Moreover, the figures for the fluorescence slope in test [4] and in test [6] were -0.457 (inactive) and 0.00543 (inactive), respectively. Also, the NADPH fluorescence slope in test [5] is -3.5e-05 (inactive).
As for `CCn1nc(C(=O)OCC(=O)c2cc(C)n(Cc3cccs3)c2C)c2ccccc2c1=O`, the cell count in test [1] amounted to 381. Also, the inhibition in test [1] was -2.1% (inactive); in test [3], -97.8% (inactive); in test [7], 19.8% (inactive); in test [8] it was 7.59% (inactive). For the same compound, the inhibition of aggregation in test [2] is 25.7% (inactive). Besides, the values for the nuclei count in test [2] and in test [3] were 90.2% and 113%, respectively. Besides, the fluorescence slope in test [4] is -0.556 (inactive); in test [6] it was 0.00739 (inactive). In test [5], the NADPH fluorescence slope is 0.000162 (inactive).
Turning to `CC1CCN(C(=O)CSc2nnc(-c3cccnc3)n2C2CCCCC2)CC1`, in test [1], the cell count came out at 463. The inhibition in test [1] was -5.1% (inactive); in test [3], -34.6% (inactive); in test [7], 18.4% (inactive); in test [8] it was 16.9% (inactive). In test [2], the inhibition of aggregation is 6.5% (inactive). Moreover, the nuclei count in test [2] worked out at 121%; in test [3], 134%. In addition, the fluorescence slope was -0.471 (inactive) in test [4] and 0.00469 (inactive) in test [6]. Moreover, the NADPH fluorescence slope in test [5] was -2.5e-05 (inactive).
For `Clc1ccccc1OCc1nn2c(-c3ccncc3)nnc2s1`, the cell count in test [1] was 352. In addition, the inhibition in test [1] was 2.6% (inactive); in test [3] it was -23.5% (inactive); in test [7] it was 8.19% (inactive); in test [8], -3.24% (inactive). In test [2], the inhibition of aggregation was 35.5% (inactive). The nuclei count in test [2] came out at 91.1%; in test [3] it was 118%. Also, the fluorescence slope was -0.298 (inactive) in test [4] and 0.00567 (inactive) in test [6]. In addition, in test [5], the NADPH fluorescence slope was -6.4e-05 (inactive).
`CCOc1ccccc1Nc1nc2ccccc2[nH]1`: the cell count in test [1] came to 327. Further, the inhibition in test [1] was 1.2% (inactive); in test [3] it was 2.9% (inactive); in test [7], -18.9% (inactive); in test [8] it was -39.8% (inactive). Moreover, the inhibition of aggregation in test [2] is 5.9% (inactive). Moreover, the nuclei count in test [2] amounted to 111%; in test [3], 109%. In addition, the results for the fluorescence slope in test [4] and in test [6] were -0.524 (inactive) and 0.00599 (inactive), respectively. Also, the NADPH fluorescence slope in test [5] was -0.000156 (active).
Regarding `CCOC(=O)C1CCN(C(=O)Nc2ccc3snnc3c2)CC1`, in test [1], the cell count was 408. Besides, the inhibition in test [1] is 5.7% (inactive); in test [3], -38.5% (inactive); in test [7], 13.9% (inactive); in test [8], 10.8% (inactive). Besides, the inhibition of aggregation in test [2] is 5% (inactive). For the same compound, the nuclei count in test [2] is 89.8%; in test [3], 107%. Besides, the figures for the fluorescence slope in test [4] and in test [6] were -0.206 (inactive) and 0.00565 (inactive), respectively. Moreover, the NADPH fluorescence slope in test [5] was -2.9e-05 (inactive).

The values above are taken from PubChem BioAssay.
